M5 PAM – potentiates acetylcholine response at human M5 receptor; hit rate 0.3% among 360,000; CHO-K1 hM5, Fluo-8 calcium, ACh EC20 PAM; 0% = ACh EC20, 100% = ACh EC100; activation, % at 3 µM; AID 624038;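 active = activation above the run cutoff, the mean activation of all test compounds plus 3 SD, cut at about 18% in these data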
Target sequence (P08912 whole entry, looked up): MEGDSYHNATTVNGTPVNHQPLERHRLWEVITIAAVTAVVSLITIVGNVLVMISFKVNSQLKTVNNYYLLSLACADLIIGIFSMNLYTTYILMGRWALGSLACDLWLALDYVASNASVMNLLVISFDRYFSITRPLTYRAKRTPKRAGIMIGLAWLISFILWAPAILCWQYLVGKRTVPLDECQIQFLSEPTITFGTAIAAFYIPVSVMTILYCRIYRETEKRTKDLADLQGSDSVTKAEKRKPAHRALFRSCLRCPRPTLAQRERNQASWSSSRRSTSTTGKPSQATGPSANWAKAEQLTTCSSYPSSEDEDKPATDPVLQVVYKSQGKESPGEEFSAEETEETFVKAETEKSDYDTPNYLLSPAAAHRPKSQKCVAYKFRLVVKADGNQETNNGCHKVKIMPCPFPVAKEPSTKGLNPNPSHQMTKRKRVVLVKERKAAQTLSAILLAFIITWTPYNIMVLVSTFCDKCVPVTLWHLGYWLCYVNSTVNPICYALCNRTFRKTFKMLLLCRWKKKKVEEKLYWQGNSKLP
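system = human M5 receptor in CHO-K1 cells | compound = one concentration, 3 µM final (nominal) | schedule = Post-acetylcholine fluorescence recording 140 s | signal = Fluo-8 calcium dye fluorescence, kinetic read | benchmarks = low control EC20 acetylcholine (0%), high control EC100 acetylcholine (100%) | repeats = singlicate, one well per test compound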
M1 ag parental – M1 agonist counterscreen hit in parental CHO-K1 cells; activation, % at 3 µM; Fluo-8 calcium fluorescence; scaled to maximal ATP response, vehicle zero; hit rate 0.48% among 360,000; in the data active = activation above about 15%;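 also: untransfected CHO-K1 host cells lacking M1 receptor as counterscreen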
M5 antag – blocks acetylcholine activation of human M5 receptor; P08912; CHO-hM5 cells, Fluo-8 calcium fluorescence, ACh EC80; inhibition, % at 3 µM; hit rate 0.59% among 360,000;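 active = inhibition above a per-plate cutoff, the mean of that plate's test compounds plus 3 SD, cut at about 27% in these data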
CHRM5 agonist – CHRM5 agonism in calcium assay; P08912; CHO-K1 hM5 cells, Fluo-8 calcium fluorescence; 0% DMSO wells, 100% maximal acetylcholine response; activation, % at 3 µM; hit rate 0.19% among 360,000; AID 624037;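 active = activation above the run's mean over test compounds plus 3 SD, cut at about 23% in these data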;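 also: signal is peak over basal fluorescence ratio across the kinetic read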
CHO-K1 Ca antag – nonselective inhibitor or artifact in parental CHO-K1 cells; inhibition, % at 3 µM; ATP-induced calcium, Fluo-8 fluorescence; hit rate 0.6% among 360,000;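 active = inhibition above a per-plate cutoff, the plate's mean sample inhibition plus 3 SD, cut at about 24% in these data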
CHO-K1 Ca PAM – M1 PAM counterscreen hit in parental CHO-K1 cells; ATP EC20, Fluo-8 calcium fluorescence; 0% at ATP EC20, 100% at ATP max; activation, % at 3 µM; hit rate 0.02% among 360,000;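 active = activation above the run cutoff, the mean activation of all test compounds plus 3 SD, cut at about 40% in these data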;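 also: peak over basal fluorescence ratio in a 140 s read after ATP addition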
Large screens that a line does not name were inactive. A selection: hits, their analogues and other compounds. The true share with any hit is near 1.7%.

COCCN1Cc2cccc(C(=O)NCc3cccs3)c2C1=O	none
O=C(Cc1cccc2ccccc12)N/N=C/c1ccncc1	M1 ag parental 26
CC(NC(=O)C12CC3CC(C1)CC(n1cncn1)(C3)C2)C12CC3CC(CC(C3)C1)C2 (stereo unspecified)	none
c1ccc(CSC2=NCCS2)cc1	none
COC(=O)c1ccncc1N	none
Cc1cc([N+](=O)[O-])ccc1-c1ccc(/C=N/NC(=O)c2ccc(Br)o2)o1	CHRM5 agonist 246
Cc1ccc(NC(=O)CSC2=NN3CCCC(=O)N=C3S2)cc1Cl	M1 ag parental 16
CNC(=S)N1CCC(Cc2ccccc2)CC1	none
CCN(CC)c1cnn(C/C(=N\OC)c2ccc(Cl)cc2)c(=O)c1Br	none
Cc1nn(-c2ccccc2)c2sc(-c3n[nH]c(=S)o3)cc12	CHO-K1 Ca antag 25
Cn1ccc2c(-c3cccc4ccccc34)cc3c(c21)C1CCC3C1 (stereo unspecified)	CHO-K1 Ca antag 38
CC1=C(C(=O)N2CCOCC2)C(c2ccc(Cl)cc2)NC(=S)N1 (stereo unspecified)	M1 ag parental 20
O=C(CSc1nc2ccccc2o1)Nc1ccc(N2CCOCC2)c(Cl)c1	M5 antag 28, CHO-K1 Ca antag 28
CC1CCCN(S(=O)(=O)c2ccc(NC(=O)Cc3ccc(S(=O)(=O)N4CCOCC4)s3)cc2)C1 (stereo unspecified)	CHO-K1 Ca antag 25
Cn1c(SCC(=O)Nc2ccc3nc(SCC(=O)N4CCCC4)sc3c2)nnc1-c1ccc(N)cc1	CHO-K1 Ca antag 31.5
O=C1C(Cl)=C(NCCCO)C(=O)c2ccccc21	none
CN(CCN(C)C(C)(C)C)C(=O)C(c1ccccc1)c1ccccc1	M5 antag 31
COc1ccc(S(=O)(=O)Nc2nc3c(s2)CCCC3)cc1	M5 PAM 20
Cc1c(/C=N/O)c2ccccn2c1C=O	none
CCC1Oc2ccccc2N(CC(=O)NC2CC2)C1=O (stereo unspecified)	none
O=C(NCCN1CCOCC1)/C(=C/c1ccccc1)NC(=O)c1ccccc1	none
Nc1nnn(Cc2ccccc2)n1	none
COc1ccccc1CNC(=O)c1ccccc1OCc1ccc(F)cc1	M1 ag parental 42, CHO-K1 Ca PAM 44
Nc1nc(NCc2ccccc2)nc(Nc2cccc(F)c2)c1[N+](=O)[O-]	none
Cc1cc(-c2ccc(S(=O)(=O)N3CCN(C)CC3)s2)on1	M5 antag 35
O=C(NCCNC(=O)Nc1ccc(Cl)cc1)Nc1ccc(Cl)cc1	none
Cc1cccc(C)c1NC(=O)CCCSc1nnc(-c2ccc(F)cc2)n1-c1ccccc1	none
Cn1c(CSCc2ccc(Cl)cc2)nnc1SCC(=O)Nc1nccs1	none
CCC(C)(C)NC(=O)C1CCN(S(=O)(=O)c2cccs2)CC1	M5 antag 33.0
CCOc1ccc(S(=O)(=O)Nc2cnc3ccccc3c2)cc1	CHO-K1 Ca antag 25
CC(C)c1ccc(/C=C/C(=O)NC(=S)Nc2ccc(CN3CCOCC3)cc2)cc1	M5 antag 41
CCN(CC)C(=O)NC(c1ccc(C)c(F)c1)C(Cl)(Cl)Cl (stereo unspecified)	none
CCOC(=O)c1nn(-c2ccc3ccccc3c2)cc1O	none
COc1ccc(CN(Cc2ccccn2)S(=O)(=O)c2ccc(-n3cnnn3)cc2)cc1	CHO-K1 Ca antag 40
O=C(NCC1CCCO1)c1ccc(/C=N/O)nc1 (stereo unspecified)	none
Cc1n(Cc2ccccc2)c2ccccc2[n+]1Cc1ccccc1	M5 antag 27.5
CCn1cc(C(=O)NC2CCCc3c2cnn3-c2cccc(C)c2C)cn1 (stereo unspecified)	CHO-K1 Ca antag 25
COc1ccc(NC(=O)N(C)C[C@H]2Oc3ccc(NC(=O)NC(C)C)cc3C(=O)N([C@H](C)CO)C[C@@H]2C)cc1	none
O=C(CN1CCN(C(=O)c2cccc(-n3cnnn3)c2)CC1)Nc1ccccc1Cl	none
O=C(c1cc2ccccc2cc1O)N1CCCC1	M1 ag parental 19.4
COc1ccc(C2CC=C(C(C)=O)CN2S(=O)(=O)c2ccccc2)cc1 (stereo unspecified)	CHO-K1 Ca antag 24
Cc1[nH]nc(SCC(=O)NC(C)c2ccccc2)c1[N+](=O)[O-] (stereo unspecified)	CHO-K1 Ca antag 25
Cc1cc(C)c(-c2c(O)c3cccc4c3n(c2=O)CCC4)c(C)c1	none
CCOC(=O)c1cc(-c2ccccc2)sc1NC(=O)C(C)OC(=O)c1cccnc1OCC (stereo unspecified)	none
C[N+]12CCC(CC1)C(OC(=O)C(O)(c1ccccc1)c1ccccc1)C2 (stereo unspecified)	M5 antag 99
Cc1cccc(-c2nc3ccccc3c(=O)n2NC(=S)N(C)C)c1	none
O=[N+]([O-])c1ccc(N/N=C/c2c[nH]c3ccccc23)cc1	M1 ag parental 15.4, M5 antag 28.0, CHO-K1 Ca antag 25.9
CCC(C)Nc1cc(C)nc2ncnn12 (stereo unspecified)	none
NC(=O)c1ccsc1NC(=O)COC(=O)Cc1ccsc1	none
CN(C)C(=O)/C(=C/c1ccc(-c2cccc([N+](=O)[O-])c2)o1)NC(=O)c1ccccc1	M1 ag parental 21.7
O=C(NCC1COc2ccccc2O1)C1CCCN(S(=O)(=O)c2cccc3cccnc23)C1 (stereo unspecified)	CHO-K1 Ca antag 25
COc1cccc(CCc2nnc(CCC(=O)N3CCN(Cc4ccccn4)CC3)o2)c1	none
COc1ccc(NC(C)=O)cc1NC(C)c1nc2sc(C)c(C)c2c(=O)[nH]1 (stereo unspecified)	M1 ag parental 17
CCc1ccccc1NC(=O)CSc1n[nH]c(C)c1[N+](=O)[O-]	none
COc1cccc(CN(C)C(=O)C2CCC(=O)N(Cc3cccc(F)c3)C2)c1 (stereo unspecified)	none
NC(=O)c1ccsc1NC(=O)COC(=O)Cc1ccccc1Cl	M1 ag parental 19
CCC1Nc2ncnc(N3CCOCC3)c2N(Cc2ccc(OC)cc2)C1=O (stereo unspecified)	none

Screening data deposited in PubChem by The Scripps Research Institute Molecular Screening Center.
